Measured values reported in ChEMBL document CHEMBL1154379, “Soluble polyphenols: synthesis and bioavailability of 3,4',5-tri(alpha-D-glucose-3-O-succinyl) resveratrol” (Bioorg Med Chem Lett, 2009).
In brackets after ≈: the same amount, converted by molar mass.

What was measured:
[1] = tested on: Rattus norvegicus; experiment: AUC in intragastrically dosed rat assessed as resveratrol sulfate level at 0.09 mmol/kg after 10 mins; assay type: ADME, organism-based, Plasma; set-up: dose 0.09 mmol/kg, time < 0.166667 hr, route intragastric; details: in vivo, po
In short: (§1)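 Rats received intragastric doses, with the same animals given both resveratrol and the derivative to limit individual variability. Blood was sampled over time. Circulating resveratrol and its sulfate and glucuronide conjugates were identified by HPLC–UV at 320 nm and LC–MS against synthesized phase II metabolite standards, confirmed by enzymatic treatment. Cmax and AUC were taken from concentration–time curves.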

[2] = Solubility in water at room temperature; assay type: physicochemical
[3] = tested on: Rattus norvegicus; experiment: AUC in intragastrically dosed rat assessed as resveratrol disulfate level at 0.09 mmol/kg after 10 mins; assay type: ADME, organism-based, Plasma; set-up: time < 0.166667 hr, dose 0.09 mmol/kg, route intragastric; details: in vivo, po; in short: as §1
[4] = tested on: Rattus norvegicus; experiment: AUC in intragastrically dosed rat assessed as total metabolite level at 0.09 mmol/kg after 10 mins; assay type: ADME, organism-based, Plasma; set-up: dose 0.09 mmol/kg, time < 0.166667 hr, route intragastric; details: in vivo, po; in short: as §1
[5] = Chemical stability in 1N HCl solution assessed as compound remaining at 37degC; assay type: physicochemical; details: buffer
In short: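 The compound was incubated in 1 N HCl at 37 °C for 6 h and analysed by LC–MS. The amount remaining is expressed as % of the initial molar amount.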

[6] = tested on: Rattus norvegicus; experiment: AUC in intragastrically dosed rat assessed as resveratrol glucuronide level at 0.09 mmol/kg after 10 mins; assay type: ADME, organism-based, Plasma; set-up: time < 0.166667 hr, dose 0.09 mmol/kg, route intragastric; details: in vivo, po; in short: as §1
[7] = tested on: Rattus norvegicus; experiment: AUC in intragastrically dosed rat assessed as resveratrol level at 0.09 mmol/kg after 10 mins; assay type: ADME, organism-based, Plasma; set-up: time < 0.166667 hr, dose 0.09 mmol/kg, route intragastric; details: in vivo, po; in short: as §1
[8] = Cmax in intragastrically dosed rat at 0.09 mmol/kg after 10 mins; assay type: ADME, organism-based; set-up: dose 0.09 mmol/kg, route intragastric; details: in vivo, po
In short: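 Rats dosed intragastrically, with the same animals receiving both resveratrol and the glucosylsuccinyl derivative. Blood was sampled over time. Circulating species were identified by HPLC-UV at 320 nm and LC–MS against synthesized phase II metabolite standards (sulfates, glucuronides), with confirmation by enzymatic treatment. Cmax was read from concentration–time curves.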

[9] = Solubility in pH 9 buffer; assay type: physicochemical

Row | AUC [1] [µM·h] | solubility [2] [mg/mL] | AUC [3] [µM·h] | AUC [4] [µM·h] | Stability [5] [%] | AUC [6] [µM·h] | AUC [7] [µM·h] | Cmax [8] [nM] | solubility [9] [mg/mL] | Structure (SMILES)
1 | 3.5 | 90 (≈ 88.7 mM) | 27 | 51.8 | 80 | 21.2 | 0.2 |  |  | O=C(CCC(=O)O[C@@H]1[C@@H](O)[C@@H](O)O[C@H](CO)[C@H]1O)Oc1ccc(/C=C/c2cc(OC(=O)CCC(=O)O[C@@H]3[C@@H](O)[C@@H](O)O[C@H](CO)[C@H]3O)cc(OC(=O)CCC(=O)O[C@@H]3[C@@H](O)[C@@H](O)O[C@H](CO)[C@H]3O)c2)cc1
2 | 2.4 |  | 14.4 | 53.4 |  | 35.5 | 1.1 | 1200 |  | Oc1ccc(/C=C/c2cc(O)cc(O)c2)cc1 [RESVERATROL]
3 |  |  |  |  |  |  |  |  | 2.3 (≈ 3.77 mM) | C[C@@H]1O[C@@H](OC[C@H]2O[C@@H](Oc3c(-c4ccc(O)c(O)c4)oc4cc(O)cc(O)c4c3=O)[C@H](O)[C@@H](O)[C@@H]2O)[C@H](O)[C@H](O)[C@H]1O [RUTIN]
